The array DNA melting data of Ke et al. (doi:10.1101/2024.01.08.574731)

Experiments:
[1] = folding enthalpy; higher = less favourable; fluorescence melt of hairpins on a sequencing array, two-state fit; conditions: sodium 0.088 M
In short: (§1)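 Cy3 fluorescence of library hairpins on a sequenced MiSeq flow cell, with annealed Cy3 and quencher oligos, was imaged in 50 mM Na-HEPES pH 8.0, 25 mM NaCl in 2.5 °C steps up to 60 °C. Signals were normalised to pre-quench Cy3 and to control variants. Melting temperature and folding enthalpy came from bootstrapped two-state fits, inverse-variance combined over four replicates. Fitted temperatures were raised by 9.35 °C to match UV melts.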

[2] = melting temperature; fluorescence melt of hairpins on a sequencing array, two-state fit, raised by 9.35 °C to match UV melts; conditions: sodium 0.088 M
In short: as §1

| Sequence | folding enthalpy [1] | Tm [2] |
| --- | --- | --- |
| CGAGACGGAAACGTTCG (((.(((....)))))) | -26.3 kcal/mol | 40.9 °C |
| CGAGCCGGAAACGGTTCG (((.(((....))).))) | -40.1 kcal/mol | 56 °C |
| CGAGCGCGGAAACGCTCG (((..(((....)))))) | -29.8 kcal/mol | 68.5 °C |
| CGAGCGGAAACGCAATCG ((((((....)))..))) | -19.3 kcal/mol | 38.7 °C |
| CGAGCGGAAACGCCCTCG ((((((....)))..))) | -12.8 kcal/mol | 35.9 °C |
| CGAGCGGAAACGCCTCG ((((((....))).))) | -29.6 kcal/mol | 52.3 °C |
| CGAGCGGAAACGCGATCG ((((((....)))..))) | -12.1 kcal/mol | 47 °C |
| CGAGCGGAAACGCTTTCG ((((((....)))..))) | -11.8 kcal/mol | 30.4 °C |
| CGAGGCGGAAACGCATCG (((.(((....))).))) | -37 kcal/mol | 64.2 °C |
| CGAGGCGGAAACGCTCG (((.(((....)))))) | -20.5 kcal/mol | 51 °C |
| CGAGTCCGGAAACGGTCG (((..(((....)))))) | -12.3 kcal/mol | 42.4 °C |
| CGAGTCGGAAACGAATCG (((.(((....))).))) | -39.9 kcal/mol | 52.2 °C |
| CGAGTGCGGAAACGCTCG (((..(((....)))))) | -21.6 kcal/mol | 47.7 °C |
| CGATCCGGAAACGGCTCG (((.(((....))).))) | -28.7 kcal/mol | 48.1 °C |
| CGATCGGAAACGAACTCG ((((((....)))..))) | -9.8 kcal/mol | 24.4 °C |
| CGATCGGAAACGACTTCG ((((((....)))..))) | -11.3 kcal/mol | 25.6 °C |
| CGATGACGGAAACGTTCG (((..(((....)))))) | -29.1 kcal/mol | 36.7 °C |
| CGATGCGGAAACGCTCG (((.(((....)))))) | -28.4 kcal/mol | 50 °C |
| CGATTCGGAAACGATTCG (((.(((....))).))) | -33.2 kcal/mol | 45.8 °C |
| CGCAAACGGAAACGTGCG (((..(((....)))))) | -36.2 kcal/mol | 50.9 °C |
| CGCACGGAAACGTAGGCG ((((((....)))..))) | -30.6 kcal/mol | 46.3 °C |
| CGCACGGAAACGTATGCG ((((((....)))..))) | -35.9 kcal/mol | 46.7 °C |
| CGCACGGAAACGTGGCG ((((((....))).))) | -25.9 kcal/mol | 54.2 °C |

| Sequence | folding enthalpy [1] | Tm [2] |
| --- | --- | --- |
| CGCAGCGGAAACGCAGCG (((.(((....))).))) | -29.9 kcal/mol | 68.5 °C |
| CGCCACGGAAACGTGCG (((.(((....)))))) | -24.7 kcal/mol | 54.4 °C |
| CGCCACGGAAACGTTGCG (((.(((....))).))) | -33.4 kcal/mol | 51.1 °C |
| CGCCCCGGAAACGGCGCG (((.(((....))).))) | -36.5 kcal/mol | 52.1 °C |
| CGCCCGGAAACGGATGCG ((((((....)))..))) | -25 kcal/mol | 48.4 °C |
| CGCCCGGAAACGGCAGCG ((((((....)))..))) | -30.7 kcal/mol | 48.7 °C |
| CGCCCGGAAACGGCGCG ((((((....))).))) | -26.8 kcal/mol | 58.4 °C |
| CGCCCGGAAACGGTGCG ((((((....))).))) | -31.7 kcal/mol | 57.9 °C |
| CGCCTCGGAAACGAAGCG (((.(((....))).))) | -25.9 kcal/mol | 48.3 °C |
| CGCCTGCGGAAACGCGCG (((..(((....)))))) | -16.9 kcal/mol | 42.1 °C |
| CGCGCGGAAACGCCTGCG ((((((....)))..))) | -17.2 kcal/mol | 46.8 °C |
| CGCGCGGAAACGCTAGCG ((((((....)))..))) | -31 kcal/mol | 55.6 °C |
| CGCGGAAAAACCGCG ((...........)) | -29.7 kcal/mol | 65.7 °C |
| CGCGGAACGGTCCGCG ((((((....)))))) | -38.7 kcal/mol | 61.6 °C |
| CGCGGAAGCTCCGCG ((((((...)))))) | -26.3 kcal/mol | 68.8 °C |
| CGCGGAATAGTCCGCG ((((((....)))))) | -25.5 kcal/mol | 68.5 °C |
| CGCGGAATGATCCGCG ((((((....)))))) | -39.7 kcal/mol | 62.5 °C |
| CGCGGAATGGTCCGCG ((((((....)))))) | -30.2 kcal/mol | 69 °C |
| CGCGGACAATTCCGCG ((((((....)))))) | -30.5 kcal/mol | 62.2 °C |
| CGCGGACCTTCCGCG ((((((...)))))) | -28.5 kcal/mol | 69.2 °C |
| CGCGGACGAATCCGCG ((((((....)))))) | -33.2 kcal/mol | 68.5 °C |
| CGCGGACGATCCGCG ((((((...)))))) | -35.3 kcal/mol | 63.2 °C |
| CGCGGACGCTCCGCG ((((((...)))))) | -31.7 kcal/mol | 66.6 °C |

| Sequence | folding enthalpy [1] | Tm [2] |
| --- | --- | --- |
| CGCGGACTGTCCGCG ((((((...)))))) | -42.3 kcal/mol | 64.7 °C |
| CGCGGATAGTTCCGCG ((((((....)))))) | -35.4 kcal/mol | 68.5 °C |
| CGCGGATGATTCCGCG ((((((....)))))) | -31.2 kcal/mol | 69.3 °C |
| CGCGGATTGCTCCGCG ((((((....)))))) | -48.8 kcal/mol | 64.9 °C |
| CGCGGTCGGAAACGAGCG (((..(((....)))))) | -15.1 kcal/mol | 56.1 °C |
| CGCGTCGGAAACGAAGCG (((.(((....))).))) | -34 kcal/mol | 56.7 °C |
| CGCTAGCGGAAACGCGCG (((..(((....)))))) | -25.3 kcal/mol | 52.7 °C |
| CGCTCCGGAAACGGCGCG (((.(((....))).))) | -39.5 kcal/mol | 56.9 °C |
| CGCTCGGAAACGATTGCG ((((((....)))..))) | -25.4 kcal/mol | 39.8 °C |
| CGCTTCGGAAACGAGGCG (((.(((....))).))) | -42.4 kcal/mol | 55.9 °C |
| CGCTTTCGGAAACGAGCG (((..(((....)))))) | -24.9 kcal/mol | 36.1 °C |
| CGGACCGGAAACGGCCCG (((.(((....))).))) | -39.9 kcal/mol | 56.4 °C |
| CGGACGGAAACGTCTCCG ((((((....)))..))) | -11.3 kcal/mol | 35.7 °C |
| CGGACGGAAACGTGTCCG ((((((....)))..))) | -32.8 kcal/mol | 49.5 °C |
| CGGAGCCGGAAACGGCCG (((..(((....)))))) | -11.2 kcal/mol | 46.6 °C |
| CGGCCACGGAAACGTCCG (((..(((....)))))) | -10.4 kcal/mol | 33.6 °C |
| CGGCCCGGAAACGGTCCG (((.(((....))).))) | -45.1 kcal/mol | 55.3 °C |
| CGGCCGGAAACGGATCCG ((((((....)))..))) | -22 kcal/mol | 39.8 °C |
| CGGCCGGAAACGGGCCCG ((((((....)))..))) | -9.66 kcal/mol | 46.8 °C |
| CGGCCGGAAACGGGTCCG ((((((....)))..))) | -18.6 kcal/mol | 50.4 °C |
| CGGCCGGAAACGGTCCCG ((((((....)))..))) | -13.1 kcal/mol | 41 °C |
| CGGCCTCGGAAACGACCG (((..(((....)))))) | -18.7 kcal/mol | 34.5 °C |
| CGGCGCGGAAACGCACCG (((.(((....))).))) | -29.3 kcal/mol | 67.4 °C |

| Sequence | folding enthalpy [1] | Tm [2] |
| --- | --- | --- |
| CGGCGCGGAAACGCCCCG (((.(((....))).))) | -17.5 kcal/mol | 52 °C |
| CGGCTTCGGAAACGACCG (((..(((....)))))) | -18.2 kcal/mol | 37.9 °C |
| CGGGAACGGAAACGTCCG (((..(((....)))))) | -22.2 kcal/mol | 43.1 °C |
| CGGGCACGGAAACGTCCG (((..(((....)))))) | -19.9 kcal/mol | 38.9 °C |
| CGGGCGGAAACGCATCCG ((((((....)))..))) | -15.9 kcal/mol | 44.3 °C |
| CGGGGACGGAAACGTCCG (((..(((....)))))) | -7.9 kcal/mol | 50.2 °C |
| CGGGGGCGGAAACGCCCG (((..(((....)))))) | -6.12 kcal/mol | 52.2 °C |
| CGGGTACGGAAACGTCCG (((..(((....)))))) | -20 kcal/mol | 40 °C |
| CGGGTCGGAAACGAACCG (((.(((....))).))) | -42.8 kcal/mol | 59.6 °C |
| CGGTAGCGGAAACGCCCG (((..(((....)))))) | -23.4 kcal/mol | 48.7 °C |
| CGGTCGCGGAAACGCCCG (((..(((....)))))) | -20.9 kcal/mol | 47.1 °C |
| CGGTCGGAAACGAACCG ((((((....))).))) | -33.3 kcal/mol | 51.6 °C |
| CGGTCGGAAACGAATCCG ((((((....)))..))) | -25.8 kcal/mol | 37 °C |
| CGGTCGGAAACGACCCG ((((((....))).))) | -10 kcal/mol | 51.5 °C |
| CGGTCGGAAACGAGCCCG ((((((....)))..))) | -14 kcal/mol | 37.5 °C |
| CGGTGCCGGAAACGGCCG (((..(((....)))))) | -9.28 kcal/mol | 47.5 °C |
| CGGTTCGGAAACGACCCG (((.(((....))).))) | -33 kcal/mol | 50 °C |
| CGGTTCGGAAACGACCG (((.(((....)))))) | -35.6 kcal/mol | 50.6 °C |
| CGTAAGCGGAAACGCACG (((..(((....)))))) | -22.6 kcal/mol | 41.8 °C |
| CGTACCCGGAAACGGACG (((..(((....)))))) | -12.3 kcal/mol | 31.8 °C |
| CGTACGGAAACGTCACG ((((((....))).))) | -22.6 kcal/mol | 38.4 °C |
| CGTACGGAAACGTGTACG ((((((....)))..))) | -25.2 kcal/mol | 41.5 °C |
| CGTACGGAAACGTTCACG ((((((....)))..))) | -18.6 kcal/mol | 39 °C |
